Laboratory results from ChEMBL document CHEMBL4251558, “Synthesis and preliminary antiproliferative activity of new pteridin-7(8H)-one derivatives” (Eur J Med Chem, 2018).
Blank lines part the entries; values can stand above or below the compound they belong to. The source made the active and inactive calls. The rule behind the calls is not given here.

Tests used:
MKN-45 [1] = experiment: Antiproliferative activity against human MKN45 cells assessed as decrease in cell viability after 48 hrs by MTT assay; type: functional, cell-based; conditions: MKN-45, 48 h
Procedure, shortened: (§1)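 Cells in exponential growth seeded at 3000 per well and allowed 24 h. Medium then replaced with fresh medium holding a range of compound concentrations, followed by 48 h incubation. Viability read by MTT at 570 nm. IC50 is the concentration giving 50% inhibition of proliferation, reported as mean ± SD of three independent experiments.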

MGC-803 = experiment: Antiproliferative activity against human MGC803 cells assessed as decrease in cell viability after 48 hrs by MTT assay; type: functional, cell-based; conditions: MGC-803, 48 h; procedure, shortened: as §1
ECa-109 cell line = experiment: Antiproliferative activity against human EC109 cells assessed as decrease in cell viability after 48 hrs by MTT assay; type: functional, cell-based; conditions: ECa-109, 48 h; procedure, shortened: as §1
NCI-H1650 = experiment: Antiproliferative activity against human NCI-H1650 cells assessed as decrease in cell viability after 48 hrs by MTT assay; type: functional, cell-based; conditions: NCI-H1650, 48 h; procedure, shortened: as §1
MKN-45 [2] = experiment: Induction of apoptosis in human MKN45 cells assessed as cell rounding at 4 to 8 uM after 24 hrs by Hoechst 33258 staining-based fluorescence microscopic method; type: functional
MKN-45 [3] = experiment: Induction of apoptosis in human MKN45 cells assessed as chromatin shrinkage at 4 to 8 uM after 24 hrs by Hoechst 33258 staining-based fluorescence microscopic method; type: functional, cell-based
MKN-45 [4] = experiment: Induction of apoptosis in human MKN45 cells assessed as formation of apoptotic bodies at 4 to 8 uM after 24 hrs by Hoechst 33258 staining-based fluorescence microscopic method; type: functional, cell-based
MKN-45 [5] = experiment: Induction of apoptosis in human MKN45 cells after 24 hrs by Annexin V-FITC/propidium iodide staining-based flow-cytometric method; type: functional, cell-based
MKN-45 [6] = experiment: Induction of apoptosis in human MKN45 cells assessed as early apoptotic cells at 2 uM after 24 hrs by Annexin V-FITC/propidium iodide staining-based flow-cytometric method (reference value: 1.31%); type: functional
MKN-45 [7] = experiment: Induction of apoptosis in human MKN45 cells assessed as late apoptotic cells at 2 uM after 24 hrs by Annexin V-FITC/propidium iodide staining-based flow-cytometric method (reference value: 3.99%); type: functional
MKN-45 [8] = experiment: Induction of apoptosis in human MKN45 cells assessed as necrotic cells at 2 uM after 24 hrs by Annexin V-FITC/propidium iodide staining-based flow-cytometric method (reference value: 3.86%); type: functional
MKN-45 [9] = experiment: Induction of apoptosis in human MKN45 cells assessed as viable cells at 2 uM after 24 hrs by Annexin V-FITC/propidium iodide staining-based flow-cytometric method (reference value: 90.8%); type: functional; conditions: MKN-45, 24 h, read-out: Activity
MKN-45 [10] = experiment: Induction of apoptosis in human MKN45 cells assessed as early apoptotic cells at 4 uM after 24 hrs by Annexin V-FITC/propidium iodide staining-based flow-cytometric method (reference value: 1.31%); type: functional
MKN-45 [11] = experiment: Induction of apoptosis in human MKN45 cells assessed as late apoptotic cells at 4 uM after 24 hrs by Annexin V-FITC/propidium iodide staining-based flow-cytometric method (reference value: 3.99%); type: functional
MKN-45 [12] = experiment: Induction of apoptosis in human MKN45 cells assessed as necrotic cells at 4 uM after 24 hrs by Annexin V-FITC/propidium iodide staining-based flow-cytometric method (reference value: 3.86%); type: functional
MKN-45 [13] = experiment: Induction of apoptosis in human MKN45 cells assessed as viable cells at 4 uM after 24 hrs by Annexin V-FITC/propidium iodide staining-based flow-cytometric method (reference value: 90.8%); type: functional; conditions: MKN-45, 24 h, read-out: Activity
MKN-45 [14] = experiment: Induction of apoptosis in human MKN45 cells assessed as early apoptotic cells at 8 uM after 24 hrs by Annexin V-FITC/propidium iodide staining-based flow-cytometric method (reference value: 1.31%); type: functional
MKN-45 [15] = experiment: Induction of apoptosis in human MKN45 cells assessed as late apoptotic cells at 8 uM after 24 hrs by Annexin V-FITC/propidium iodide staining-based flow-cytometric method (reference value: 3.99%); type: functional
MKN-45 [16] = experiment: Induction of apoptosis in human MKN45 cells assessed as necrotic cells at 8 uM after 24 hrs by Annexin V-FITC/propidium iodide staining-based flow-cytometric method (reference value: 3.86%); type: functional
MKN-45 [17] = experiment: Induction of apoptosis in human MKN45 cells assessed as viable cells at 8 uM after 24 hrs by Annexin V-FITC/propidium iodide staining-based flow-cytometric method (reference value: 90.8%); type: functional; conditions: MKN-45, 24 h, read-out: Activity
MKN-45 [18] = experiment: Induction of apoptosis in human MKN45 cells assessed as upregulation of Bax expression after 24 hrs by Western blot method; type: functional, cell-based
Procedure, shortened: (§2)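 MKN-45 cells treated with a range of concentrations for 24 h. Cells lysed in RIPA buffer with protease inhibitors, and protein measured by BCA assay. Lysates run on SDS-PAGE and transferred to nitrocellulose. Membranes blocked in 5% skim milk for 2 h at RT, incubated with primary antibodies overnight at 4 °C, then secondary antibody (1:5000) for 2 h at RT. Detection by ECL on film.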

MKN-45 [19] = experiment: Induction of apoptosis in human MKN45 cells assessed as downregulation of Bcl-2 expression at 4 to 16 uM after 24 hrs by Western blot method; type: functional, cell-based; procedure, shortened: as §2
MKN-45 [20] = experiment: Induction of apoptosis in human MKN45 cells assessed as cleavage of caspases-3 after 24 hrs by Western blot method; type: functional, cell-based; procedure, shortened: as §2
MKN-45 [21] = experiment: Induction of apoptosis in human MKN45 cells assessed as cleavage of caspases-9 after 24 hrs by Western blot method; type: functional, cell-based; procedure, shortened: as §2
MKN-45 [22] = experiment: Cell cycle arrest in human MKN45 cells assessed as accumulation at G2/M phase after 24 hrs by propidium iodide staining-based flow cytometric method; type: functional
Procedure, shortened: (§3)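 MKN-45 cells exposed to compound at 0, 2, 4 or 8 µM for 24 h. Cells then fixed and stained with PI, and DNA content analysed by flow cytometry to give phase distribution. Run three times; a representative experiment is shown.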

MKN-45 [23] = experiment: Cell cycle arrest in human MKN45 cells assessed as accumulation at G1 phase at 2 uM after 24 hrs by propidium iodide staining-based flow cytometric method (reference value: 58.2%); type: functional; procedure, shortened: as §3
MKN-45 [24] = experiment: Cell cycle arrest in human MKN45 cells assessed as accumulation at G2/M phase at 2 uM after 24 hrs by propidium iodide staining-based flow cytometric method (reference value: 1.62%); type: functional; procedure, shortened: as §3
MKN-45 [25] = experiment: Cell cycle arrest in human MKN45 cells assessed as accumulation at S phase at 2 uM after 24 hrs by propidium iodide staining-based flow cytometric method (reference value: 24.9%); type: functional; procedure, shortened: as §3
MKN-45 [26] = experiment: Cell cycle arrest in human MKN45 cells assessed as accumulation at G1 phase at 4 uM after 24 hrs by propidium iodide staining-based flow cytometric method (reference value: 58.2%); type: functional; procedure, shortened: as §3
MKN-45 [27] = experiment: Cell cycle arrest in human MKN45 cells assessed as accumulation at G2/M phase at 4 uM after 24 hrs by propidium iodide staining-based flow cytometric method (reference value: 1.62%); type: functional; procedure, shortened: as §3
MKN-45 [28] = experiment: Cell cycle arrest in human MKN45 cells assessed as accumulation at S phase at 4 uM after 24 hrs by propidium iodide staining-based flow cytometric method (reference value: 24.9%); type: functional; procedure, shortened: as §3
MKN-45 [29] = experiment: Cell cycle arrest in human MKN45 cells assessed as accumulation at G1 phase at 8 uM after 24 hrs by propidium iodide staining-based flow cytometric method (reference value: 58.2%); type: functional; procedure, shortened: as §3
MKN-45 [30] = experiment: Cell cycle arrest in human MKN45 cells assessed as accumulation at G2/M phase at 8 uM after 24 hrs by propidium iodide staining-based flow cytometric method (reference value: 1.62%); type: functional; procedure, shortened: as §3
MKN-45 [31] = experiment: Cell cycle arrest in human MKN45 cells assessed as accumulation at S phase at 8 uM after 24 hrs by propidium iodide staining-based flow cytometric method (reference value: 24.9%); type: functional; procedure, shortened: as §3

Structure (SMILES): CCCSc1nc(Nc2ccccc2)c2ncc(=O)n(Cc3ccccc3)c2n1
IC50 (MKN-45 [1]): 38.6 µM
IC50 (MGC-803): 36.6 µM
IC50 (ECa-109 cell line): 19 µM
IC50 (NCI-H1650): > 64 µM

Structure (SMILES): CCCNc1nc(SCCC)nc2c1ncc(=O)n2Cc1ccccc1
IC50 (MKN-45 [1]): 39.2 µM
IC50 (MGC-803): > 64 µM
IC50 (ECa-109 cell line): > 64 µM
IC50 (NCI-H1650): > 64 µM

Structure (SMILES): CCCSc1nc(NCC2CCCCC2)c2ncc(=O)n(Cc3ccccc3)c2n1
IC50 (MKN-45 [1]): 21 µM
IC50 (MGC-803): 30.4 µM
IC50 (ECa-109 cell line): 36 µM
IC50 (NCI-H1650): > 64 µM

Structure (SMILES): CCCSc1nc(N2CCN(C)CC2)c2ncc(=O)n(CC(C)C)c2n1
IC50 (MKN-45 [1]): 16.8 µM
IC50 (MGC-803): 17.2 µM
IC50 (ECa-109 cell line): 37.5 µM
IC50 (NCI-H1650): 45.4 µM

Structure (SMILES): CCCSc1nc(Nc2ccccc2OC)c2ncc(=O)n(Cc3ccccc3)c2n1
IC50 (MKN-45 [1]): 14.7 µM
IC50 (MGC-803): 19.4 µM
IC50 (ECa-109 cell line): > 64 µM
IC50 (NCI-H1650): 51.8 µM

Further lines, with some results ahead:

IC50 (MKN-45 [1]): 11.6 µM
IC50 (MGC-803): > 64 µM
IC50 (NCI-H1650): 54.9 µM
Structure (SMILES): CCCSc1nc(N2CCN(C)CC2)c2ncc(=O)n(Cc3ccco3)c2n1
IC50 (ECa-109 cell line): 24 µM

IC50 (MKN-45 [1]): 4.32 µM
IC50 (MGC-803): 7.01 µM
IC50 (NCI-H1650): 9.92 µM
Structure (SMILES): CCCSc1nc(N2CCN(C)CC2)c2ncc(=O)n(Cc3ccccc3)c2n1
IC50 (ECa-109 cell line): 9.85 µM
Activity (MKN-45 [2]): Active
Activity (MKN-45 [3]): Active
Activity (MKN-45 [4]): Active
Activity (MKN-45 [5]): Dose-dependent effect
Activity (MKN-45 [6]): 15.7%
Activity (MKN-45 [7]): 11.3%
Activity (MKN-45 [8]): 1.62%
viability at 2 µM (MKN-45 [9]): 71.4%
Activity (MKN-45 [10]): 9.91%
Activity (MKN-45 [11]): 16%
Activity (MKN-45 [12]): 1.02%
viability at 4 µM (MKN-45 [13]): 73%
Activity (MKN-45 [14]): 7.77%
Activity (MKN-45 [15]): 23.1%
Activity (MKN-45 [16]): 2.34%
viability at 8 µM (MKN-45 [17]): 66.8%
Activity (MKN-45 [18]): Dose-dependent effect
Activity (MKN-45 [19]): Active
Activity (MKN-45 [20]): Dose-dependent effect
Activity (MKN-45 [21]): Dose-dependent effect
Activity (MKN-45 [22]): Dose-dependent effect
Activity (MKN-45 [23]): 42.2%
Activity (MKN-45 [24]): 16.6%
Activity (MKN-45 [25]): 20.2%
Activity (MKN-45 [26]): 16.2%
Activity (MKN-45 [27]): 29.2%
Activity (MKN-45 [28]): 24%
Activity (MKN-45 [29]): 6.91%
Activity (MKN-45 [30]): 40.8%
Activity (MKN-45 [31]): 25.7%

IC50 (MKN-45 [1]): > 64 µM
IC50 (MGC-803): 49.6 µM
IC50 (NCI-H1650): > 64 µM
Structure (SMILES): CCCSc1nc(N2CCOCC2)c2ncc(=O)n(Cc3ccccc3)c2n1
IC50 (ECa-109 cell line): > 64 µM

IC50 (MKN-45 [1]): 15.4 µM
IC50 (MGC-803): 18.7 µM
IC50 (NCI-H1650): > 64 µM
Structure (SMILES): CCCSc1nc(N2CCN(Cc3ccccc3)CC2)c2ncc(=O)n(Cc3ccccc3)c2n1
IC50 (ECa-109 cell line): > 64 µM
